In ChEMBL document CHEMBL1122821, “Synthesis and some pharmacological properties of 18 potent O-alkyltyrosine-substituted antagonists of the vasopressor responses to arginine-vasopressin” (J Med Chem, 1985):
Starred links: 1 amine or outer side, 2 acyl side, 3 side chain; linkers in the order of their positions; H or OH if unused. Positions of bridges follow the written chain, without caps; N, C: chain ends. Non-standard residues stand in square brackets, D forms with d. Residues, ends and D or L forms follow the SMILES beside them. X2 = O=C(CC1(S[*:2])CCCCC1)[*:1]

Columns and labels:
Rattus norvegicus [1] = test: In vivo anti-vasopressor activity measured as the negative logarithm of the effective dose / the estimated volume of distribution (67 mL/kg); type: ADME, organism-based; details: read-out: pA2 (converted)
Method in brief: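 Rats treated with phenoxybenzamine under urethane anesthesia. Pressor responses to the USP posterior pituitary standard were given intravenously. Effective dose (nmol/kg) was interpolated on a log scale; means ± SE of at least four estimates. pA2 = −log(effective dose / 67 mL/kg).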

Rattus norvegicus [2] = organism: Rattus norvegicus; test: Antidiuretic activity was evaluated for the compound in rats under ethanol anesthesia; antagonist; type: functional, Urine
Method in brief: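 Rats under ethanol anesthesia, with USP posterior pituitary reference standard as agonist. Each peptide was given at a high and a low dose, bracketing the dose that cuts the response to 2x units of agonist to the 1x-unit response. Effective dose (nmol/kg) was interpolated on a log scale. In vivo pA2 = −log(effective dose / 67 mL/kg). Means ± SE of at least four estimates.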

Rattus norvegicus [3] = test: In vivo antidiuretic activity in rats under ethanol anesthesia.; type: functional, Urine
Method in brief: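 Rats under ethanol anesthesia, with the USP posterior pituitary reference standard as reference. Agonistic activity is expressed in units per milligram.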

Rattus norvegicus [4] = organism: Rattus norvegicus; test: In vitro anti-oxytocic potency was evaluated in the absence of Mg2+; type: functional; details: read-out: pA2 (converted)
Method in brief: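 Isolated rat uterus in medium containing no Mg2+. USP posterior pituitary reference standard used as agonist. In vitro pA2 values were derived as in Bankowski et al.; means ± SE.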

Rattus norvegicus [5] = organism: Rattus norvegicus; test: In vitro anti-oxytocic potency was evaluated in the presence of 0.5 mM of Mg2+; type: functional; details: read-out: pA2 (converted)
Method in brief: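 Isolated rat uterus in medium containing 0.5 mM Mg2+. USP posterior pituitary reference standard used as agonist. In vitro pA2 values were derived as in Bankowski et al.; means ± SE.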

Row | SMILES | Kb (Rattus norvegicus [1]) [nM] | Activity (Rattus norvegicus [2]) [mg] | Activity (Rattus norvegicus [3]) [units/mg] | Kb (Rattus norvegicus [4]) [nM] | Kb (Rattus norvegicus [5]) [nM]
1 | CCOc1ccc(C[C@@H]2NC(=O)CC3(CCCCC3)SSC[C@@H](C(=O)N3CCC[C@H]3C(=O)N[C@H](CCCN=C(N)N)C(=O)NCC(N)=O)NC(=O)[C@H](CC(N)=O)NC(=O)[C@H](C(C)C)NC(=O)[C@H](Cc3ccccc3)NC2=O)cc1 (Y(Et)FVNCP[dR]G-NH2; linker N-5 via X2) | 6.92 | 7.57 | – | – | –
2 | COc1ccc(C[C@@H]2NC(=O)CC(C)(C)SSC[C@@H](C(=O)N3CCC[C@H]3C(=O)NC(CCCN=C(N)N)C(=O)NCC(N)=O)NC(=O)[C@H](CC(N)=O)NC(=O)[C@H](CCC(N)=O)NC(=O)[C@H](Cc3ccccc3)NC2=O)cc1 (stereo in doubt) | 4.9 | – | 0.46 | 17 | 43.7
3 | CCOc1ccc(C[C@@H]2NC(=O)CC3(CCCCC3)SSC[C@@H](C(=O)N3CCC[C@H]3C(=O)N[C@@H](CCCN=C(N)N)C(=O)NCC(N)=O)NC(=O)[C@H](CC(N)=O)NC(=O)[C@H](C(C)C)NC(=O)[C@H](Cc3ccccc3)NC2=O)cc1 (Y(Et)FVNCPRG-NH2; linker N-5 via X2) | – | 7.1 | – | 9.55 | 87.1
